We go through five substances from article PMC7945681 (Journal of materials chemistry. B, 2020).

In one test the target is human VCAM1. Put plainly: SPR measurement of peptide-VCAM1 binding. As to conditions: for ∣ΔΔGB∣: ∣ΔGB,trans – ΔGB,cis∣ from SPR values. The method in brief:
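Peptide-functionalised gold sensor chips, with three sensors per ligand and ligand density measured by variable angle spectroscopic ellipsometry. Chip-bound peptide was conditioned to cis or trans isomer, then exposed to human VCAM1 at 0.01–1 mg mL−1 in PBS. KD was determined for each isomer.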

Another test concerns VCAM1^+ BMECs. The test is classed as cell-based, human. As to conditions: for co-localization of the cis isomer with anti-VCAM1 antibody: VCAM1^+ BMECs, confocal microscopy.

Consider “cycloAZOB[G-VHAKQHRN-K*] (sidechain bridge or staple)”, for which the “KD,trans/KD,cis” value on human VCAM1 (affinity shift between trans and cis isomers, SPR) was ~ 130. Also, the “∣ΔΔGB∣” value in the test on human VCAM1 turned out to be 2.93. For the same substance, the “binding to BMECs in trans configuration” value with VCAM1^+ BMECs (BMEC labelling, fluorescence microscopy) is listed as “negligible binding”. Further, the “co-localization of the cis isomer with anti-VCAM1 antibody” value in the test on VCAM1^+ BMECs is “clear co-localization”. For “cycloAZOB[G-VHAKQHRN-K*]-K(Biotin) (sidechain bridge or staple)”, in the test on VCAM1^+ BMECs, the “co-localization of the cis isomer with anti-VCAM1 antibody” value is given as “co-localization with anti-VCAM1 antibodies in cis configuration”. Consider “cycloAZOB[G-VHNKQHRP-K*] (sidechain bridge or staple)”, for which the “∣ΔΔGB∣” value in the test on human VCAM1 amounted to 1.84.

In the case of “cycloAZOB[G-VHPKQHRP-K*] (sidechain bridge or staple)”, the “∣ΔΔGB∣” value in the test on human VCAM1 is on record as 1.52. Same read-out and setting: then “cycloAZOB[G-VHPKQHRS-K*] (sidechain bridge or staple)”, with 2.52.
